Laboratory results: ChEMBL document CHEMBL1124846, “Synthesis, antiproliferative, and antiviral activity of certain 4-substituted and 4,5-disubstituted 7-[(1,3-dihydroxy-2-propoxy)methyl]pyrrolo[2,3-d]pyrimidines” (J Med Chem, 1990)
Values joined by “and” are separate entries in the source; they are usually repeats but may differ in a detail not shown here. Identical values can stand only once.

Columns and labels:
Neoplastic cell line = test: Cytotoxic activity against KB cells.; format: cell-based; conditions: Homo sapiens
Outline: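 KB cells (human oral epidermoid carcinoma) grown in MEM(H) with 5% FBS. Compound effect on incorporation of radiolabelled precursors into DNA, RNA and protein was measured. IC50s came from linear regression of percent inhibition against log concentration, and the three IC50s were averaged.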

L1210 [1] = test: In vitro inhibition of L1210 cell growth to half of the control rate; format: functional, cell-based; conditions: Mus musculus
Outline: (§1)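 Murine L1210 leukemia cells in static suspension culture in Fischer's medium with compound for 4 days. Growth rate is the ratio of control to treated population doubling time; where the rate changed, the final rate was used. IC50 is the concentration giving 50% of control growth rate; single-concentration value at 100 μM.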

L1210 [2] = test: In vitro inhibition of L1210 cell growth.; format: functional, Mus musculus; parameters: concentration or dose not given beside the values; outline: as §1
Human betaherpesvirus 5 = test: Inhibition of human cytomegalovirus (HCMV) in plaque reduction assay; format: functional, organism-based
Outline: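 HCMV Towne strain (plaque-purified P0) plaque reduction in HFF monolayers in MEM(E) with 10% FBS. Inoculum held about 50 PFU, with compound dissolved in the overlay medium. IC50 came from linear regression of percent inhibition against log concentration, with ganciclovir or acyclovir positive controls in every set; two to five experiments.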

[3] = Cytotoxic activity against HFF cells.; format: cell-based; conditions: Homo sapiens
Outline: (§2)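 Cytotoxicity was scored visually in uninfected HFF or BSC-1 monolayers within the plaque-reduction assays. Drug-induced cytopathology was read at 35- and 60-fold magnification on a 0 to 4+ scale on the day plaques were stained and counted.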

Human alphaherpesvirus 1 = test: Inhibition of herpes simplex virus (HSV-1) in plaque reduction assay; format: functional, organism-based
Outline: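 HSV-1 S-148 strain plaque reduction in BSC-1 monkey kidney monolayers, with about 100 PFU inoculum and compound dissolved in the overlay medium. IC50 came from linear regression of percent inhibition against log concentration, with a positive control in each set.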

[4] = Cytotoxic activity against BSC cells; format: cell-based; conditions: Cercopithecidae; outline: as §2

| Structure (SMILES) | IC50 (Neoplastic cell line) [µM] | IC50 (L1210 [1]) [µM] | Activity (L1210 [2]) [%] | IC50 (Human betaherpesvirus 5) | IC50 (Human betaherpesvirus 5; Human betaherpesvirus 5) [µM] | IC50 [3] [µM] | IC50 (Human alphaherpesvirus 1) [µM] | IC50 [4] [µM] |
| --- | --- | --- | --- | --- | --- | --- | --- | --- |
| OC[C@H]1O[C@@H](n2cc(Br)c3c(NO)ncnc32)[C@H](O)[C@@H]1O | > 100 | 25 | 10 | 3 µM | 5.6 | > 100 |  |  |
| OCC(CO)OCn1cc(Cl)c2c(NO)ncnc21 |  | 75 | 41 | 56 µM and 24 µM and 50 µM |  | > 100 |  |  |
| Cc1cn(COC(CO)CO)c2ncnc(N)c12 |  | > 100 | 73 |  | > 100 | > 100 | > 100 |  |
| OCC(CO)OCn1ccc2c(NO)ncnc21 |  |  | 100 |  | > 100 | > 100 |  |  |
| Nc1ncnc2c1ccn2COC(CO)CO |  |  | 106 |  | > 100 | > 100 | > 100 | > 100 |
| OCC(CO)OCn1cc(I)c2c(NO)ncnc21 |  | 39 | 11 | 18 µM and 3.2 µM |  | > 100 | 30 |  |
| CCNc1ncnc2c1c(Br)cn2COC(CO)CO |  |  | 95 |  | > 100 | > 100 | > 100 | > 100 |
| OCC(CO)OCn1ccc2cncnc21 |  |  | 100 |  | > 100 | > 100 |  |  |
